Assay outcomes from PubChem.
An excerpt weighted towards active compounds, which were near 1.3% of everything screened.
Dynein transport – inhibitors of GR-EGFP nuclear translocation, primary screen, dynein cargo transport inhibitor project, imaging, high-content, 3617.4 mouse cells; actives 0.47% (n = 220,000); z-score, hits read low; test concentration mostly 20 µM; stimulated with dexamethasone, 1 µM; hits give low values;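 active means plate z-score of nuclear minus cytoplasmic receptor signal below a set negative limit, without overly bright fluorescence or cell loss, cut at about -3.5 in these data, passing the limit was not always enough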;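 further: z-score of nuclear minus cytoplasmic ring GR-EGFP intensity difference per well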
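Schedule: 48 h induction, then 1 h compound, then 30 min agonist, 37 °C. Buffer or medium: tetracycline-free induction medium containing charcoal-stripped FBS. Reagent: 1.0 µM final dexamethasone stimulus. Evaluation: nuclear versus cytoplasmic GR-EGFP signal, averaged per well. Signal: high-content fluorescence imaging after fixation.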
S1P4 ag – S1P4 receptor agonists, primary screen, cell-based | S1P4-expressing cell line, agonist reporter assay | activation, % at 4.98 µM | actives 0.35% (n = 220,000) | AID 1509, 2009; in the data active means activation above about 11%;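 further: 0% = DMSO vehicle and 100% = reference agonist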
S1P3 antagonist – S1P3 receptor antagonists, primary screen, cell-based; CHO S1P3 NFAT-BLA reporter, FRET fluorescence, antagonist mode; inhibition, % at 4.98 µM; actives 0.27% (n = 170,000);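 active means inhibition above the plate cutoff, the mean inhibition of test wells on that plate plus 3 SD, cut at about 28% in these data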;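 further: cells challenged with S1P at its EC80 of 0.8 µM; blue over green emission ratio from cleaved BLA substrate after 4 h stimulation; 0% = S1P-stimulated wells and 100% = unstimulated DMSO-only wells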
Mdm2 ligase inh – MDM2-luciferase reporter signal enhancers, primary screen, MDM2 E3 ligase inhibitor project, cell-based, luminescence, 1536-well. cell-based MDM2 ubiquitination luciferase reporter, 2 h; 0 = plate control, 100 = twice control, blank-subtracted. signal enhancement, % at 5 µM. actives 0.11% (n = 210,000). E3 ubiquitin-protein ligase Mdm2 (Homo sapiens), Q00987;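 active means signal enhancement of 30% or more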;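 further: luminescence tracks abundance of the self-degrading MDM2-luciferase fusion protein; higher signal means inhibition of MDM2 E3 ligase activity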
Target sequence (Q00987 whole entry, looked up, the tested form may be a part): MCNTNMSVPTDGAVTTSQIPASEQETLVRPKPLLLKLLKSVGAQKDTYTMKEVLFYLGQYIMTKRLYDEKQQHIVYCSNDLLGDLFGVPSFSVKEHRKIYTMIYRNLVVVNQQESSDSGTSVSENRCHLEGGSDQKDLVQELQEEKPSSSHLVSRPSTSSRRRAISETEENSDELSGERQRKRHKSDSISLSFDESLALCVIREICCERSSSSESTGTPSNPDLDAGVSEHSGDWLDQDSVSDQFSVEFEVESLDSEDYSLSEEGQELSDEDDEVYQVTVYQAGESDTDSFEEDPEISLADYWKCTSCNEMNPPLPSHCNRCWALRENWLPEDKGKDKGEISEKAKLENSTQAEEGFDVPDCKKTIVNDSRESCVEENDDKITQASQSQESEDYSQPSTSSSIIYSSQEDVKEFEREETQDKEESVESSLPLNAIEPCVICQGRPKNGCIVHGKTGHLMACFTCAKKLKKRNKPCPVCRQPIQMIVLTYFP
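Buffer or medium: Cells held in DMEM | Assay system: Stable mammalian line carrying autodegrading MDM2–luciferase fusion reporter | Quantity: 2000 cells/well | Times: 4 h settle plus 2 h compound, 37 °C | Doses: One concentration, 5 µM, with 0.2% DMSO | Technique: Luminescence with SteadyLite reagent, 15 min at room temperature | Benchmarks: Plate controls and plate blanks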
S1P4 antag – S1P4 receptor antagonists, primary screen, cell-based; S1P4-expressing cells, antagonist mode, reporter read-out; actives 0.26% (n = 220,000); AID 1510, 2009; inhibition, % at 4.98 µM; in the data active means inhibition above about 29%;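 further: 0% = wells stimulated with agonist and 100% = vehicle wells without agonist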
Hsp70 activator – Hsp70 transcriptional activators, primary screen, cell-based, HeLa, Hsp70 promoter luciferase, luminescence, 10 µM. HeLa Hsp70 promoter luciferase reporter; scaled: vehicle 0, proteasome-inhibitor control 100%. activation, % at 10 µM. actives 0.04% (n = 200,000). AID 1203, 2008;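 active means activation above the mean across all tested compounds plus 3 SD, cutoff set per campaign, cut at about 5.5% in these data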;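 further: 100% = MG132 at 30 µM as the positive control and 0% = DMSO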
Dynein inh conf – dynein cargo transport inhibitors, GR-EGFP translocation, confirmation, imaging, high-content imaging, GR-EGFP cells | AID 463116, 2010 | shares compounds with Dynein transport | actives 69% (n = 1,000) | calls only at 20 µM | 3617.4 GR-EGFP nuclear translocation imaging, dexamethasone-induced;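 active means inhibition of receptor movement into the nucleus at or above a set limit in both runs, with normal cell brightness and cell count; inconclusive means limit reached in only one run, brightness and count normal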;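 further: dexamethasone at 1 µM final in well for 30 min; nuclear minus cytoplasmic GR-EGFP mean intensity difference in channel 2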
* hit, by the source's call; i = inactive; ? = inconclusive; nt = not tested or not shown; + = active, no number.

SMILES	Dynein transport	S1P4 ag	S1P3 antagonist	Mdm2 ligase inh	S1P4 antag	Hsp70 activator	Dynein inh conf
COc1cc(C(Nc2ccccn2)c2ccc3ccc(C)nc3c2O)cc(OC)c1O (stereo not given)	-3.6*	3	12	-8	13	0	+
O=C1ON=C(c2ccccc2)/C1=C/c1ccc(-c2ccccc2[N+](=O)[O-])o1	-5.9*	-1	-11	0	-7	0	+
CN(C)c1oc(-c2ccccc2[N+](=O)[O-])nc1C#N	-5.1*	1	-6	-6	-14	nt	i
O=[N+]([O-])c1c(NCCCO)cc(Sc2ccc(Cl)cc2)c2nonc12	-4.7*	-1	-3	nt	-6	0	+
CC(=O)N1CCCC1(C(=O)O)c1ccccc1 (stereo not given)	0.41	0	-1	-14	-11	nt	nt
COC(=O)[C@@]1(Cc2ccc(F)cc2)[C@H]2c3cc(C(=O)N(C)C)n(Cc4ccccc4)c3C[C@H]2CN1C(=O)c1ccccc1	-0.44	0	-7	nt	14	0	nt
O=C1CSC(=S)N1Cc1cccnc1	-4.6*	1	-11	-9	-6	0	i
Cc1cc(NC(=O)c2coc(=O)c(Br)c2)ccc1C(C)C	-5.4*	1	-1	-55	10	nt	+
CCN(CC)c1ccc(/C=N/NC(=O)C(O)(c2ccccc2)c2ccccc2)o1	-4.9*	1	4	-12	-12	0	i
CC(=O)C1=C(C)NC(=O)CC1c1ccc(Br)cc1 (stereo not given)	0.61	2	2	-14	2	0	nt
CCN(CC)c1ccc(N=Cc2ccc([N+](=O)[O-])o2)cc1	-3.8*	0	-28	-10	-1	0	?
C/C=C(\CS(=O)(=O)c1ccccc1)S(=O)(=O)c1ccccc1	-3.6*	-1	-14	-6	-5	0	?
CC(C)(C)c1cnnn1-c1ccc(C(=O)CCl)cc1	-4.1*	3	nt	-12	-11	0	+
COc1ccc(C2OCC3(CO2)SC(=O)NC3=O)cc1 (stereo not given)	-0.88	0	-16	10	-9	0	nt
CN(NS(C)(=O)=O)c1c(C#N)c(C(F)(F)F)nn1C	-0.87	0	-6	-16	-12	0	nt
Cc1ccccc1C(=O)Nc1sc(C)c(C)c1C(=O)c1ccccc1	0.24	0	nt	-19	4	0	nt
Cc1nc([N+](=O)[O-])c(Br)n1CC(=O)c1ccccc1	-5.3*	0	nt	-8	-11	0	+
CC1CN(C(=O)COC(=O)c2ccc(Cl)nc2)CC(C)O1 (stereo not given)	-0.26	1	-1	-7	0	0	nt
Cc1ccc2nc(SCC(=O)Nc3ccc(C(N)=O)cc3)[nH]c2c1	-6.7*	0	-13	-16	-9	0	i
CC(/C=N/n1c(COc2ccccc2)n[nH]c1=S)=C\c1ccco1	-4*	-1	-1	-7	13	nt	i
CCOC(=O)C=C(C(=O)OCC)C(=O)OCC	-4.2*	-1	4	2	-7	0	+
CCc1n[n+](CC(=O)c2ccccc2)c(N)s1	-0.07	-2	6	-77	-2	-1	nt
CCOC(=O)CNC=C(C(=O)OCC)C(=O)OCC	-0.34	0	nt	-6	-13	0	nt
NC(=O)CCC(C(=O)O)N1C(=O)c2ccc(O)cc2C1=O (stereo not given)	0.21	3	2	-9	-3	nt	nt
CN(C)c1ncc(C2=C(Cl)C(=O)C(N3CCCC3)=C(Cl)C2=O)s1	-4.6	0	nt	nt	-5	0	nt
SMILES	Dynein transport	S1P4 ag	S1P3 antagonist	Mdm2 ligase inh	S1P4 antag	Hsp70 activator	Dynein inh conf
O=C(CCl)Nc1ccc(N2CCCCCC2)cc1	-6*	0	-9	-10	0	0	+
CS(=O)(=O)c1cc([N+](=O)[O-])c(Sc2nc3ccccc3[nH]2)c([N+](=O)[O-])c1	-3.6*	1	nt	-14	-5	0	+
Cn1cc(Br)c(-c2cccc(N3C(=O)CCCC3=O)c2)n1	1.6	-1	-12	-1	5	nt	nt
C/C(=N\NC(=O)c1ccc(CN2CCc3ccccc3C2)cc1)c1ccccc1O	-0.29	1	-5	-14	10	0	nt
COc1ccc([N+](=O)[O-])cc1NC(=O)C(C)OC(=O)c1cccnc1 (stereo not given)	0.06	-1	5	-17	-18	0	nt
CCCNC(=O)Cn1c(=O)/c(=C\c2ccc(-c3ccc([N+](=O)[O-])cc3)o2)s/c1=C\C(=O)C(C)(C)C	-4.9	0	-7	-15	-5	0	+
CC(C)(C)c1cc(CN(CCO)CCO)cc(C(C)(C)C)c1O	-5.8*	0	-13	-7	5	0	+
CCCCCCCCC[n+]1cccc2c3ccccc3ccc21	1.4	-4	nt	-66	-8	0	nt
COC(=O)c1ccc(NC(=O)c2cccc(C)c2[N+](=O)[O-])cc1	0.47	1	8	8	-22	0	nt
CC1=CC=CC2=NC(=O)CC(C)(C(=O)O)N12 (stereo not given)	0.99	1	-7	-5	8	0	nt
COc1ccc(CC(=O)n2[nH]c(=O)cc(C)c2=O)cc1OC	-5.7*	1	-3	-7	15	nt	?
COC(=O)C(=Cc1ccccc1[N+](=O)[O-])C(=O)OC	-5.4*	1	15	-1	2	nt	+
COC(=O)c1cc(NC(=O)c2cccc(Cl)c2)c(=O)oc1/C=C/Nc1cc(C)cc(C)c1	-7.5	-1	25	-3	-11	-1	+
O=C(CN1CCN(CC(=O)Nc2ccccc2Cl)CC1)Nc1ccc2c(c1)OCCO2	-1.5	1	-44	-29	-17	0	nt
CCOc1ccc2noc3c2c1C(=O)c1ccccc1-3	-7.5*	1	-30	4	0	0	+
O=C1C(Cl)=C(NCCN2CCCCC2)C(=O)c2ccccc21	-4.2*	1	-12	-15	-10	0	+
COc1cc(/C=N/NC(=O)CSc2n[nH]c(=O)[nH]c2=O)cc(OC)c1O	-0.025	0	5	0	-4	0	nt
